# Only a sample is shown.
# PGC1a acetyl up = compounds raising PGC1a acetylation signal, primary screen, PGC1a modulator project, cell-based, U2OS, AlphaScreen, signal-increasing mode | overnight | activation, % at 15.6 µM | actives 0.21% (n = 350,000) | AID 651723, 2012;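 active means every replicate reaching activation of at least 50%, whatever the mean replicate activation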;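 further: hits raise the AlphaScreen acetylation signal above neutral controls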
#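 System: Flag-PGC1a/GCN5 U2OS cells | Quantity: 7000 cells/well | Times: Overnight compound treatment, 37 °C | Measured by: AlphaScreen proximity luminescence, anti-acetyl-lysine antibody | Dosing: One concentration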
# Numbers without * were called inactive.
SMILES,PGC1a acetyl up
C[C@@H]1CN([C@@H](C)CO)C(=O)c2cc(NS(C)(=O)=O)ccc2O[C@@H](C)CCCCO[C@H]1CN(C)C(=O)Nc1ccc(F)cc1,-48
CCOC(=O)C1=C(NC(=O)c2ccc(Br)o2)Nc2ccccc2N=C1,-42
CC1(C)OC(=O)C(=Cc2ccc[nH]2)C(=O)O1,-40
C[C@H](CO)N1C[C@H](C)[C@H](CN(C)C(=O)CN(C)C)Oc2cc(-c3cncnc3)ccc2S1(=O)=O,-52
COc1ccc(S(=O)(=O)N2CCOCC2)cc1NC(=O)CCNC(=O)c1ccc([N+](=O)[O-])cc1,419*
CCOC(=O)c1ccc(-c2c(-c3cc(OC)c(OC)c(OC)c3)noc2C)cc1F,59*
CC(=O)Nc1ccc(NC(=O)c2cc(=O)c3ccccc3o2)cc1,-42
O=C(COc1ccccc1)N1CCN=C1SCc1ccccc1,-43
COc1cccc2c1C(CO)N1C(C#N)C3CC(C(=O)O)C(C1C2)N3C (stereo unspecified),-66
Cc1ccc(O)c(C(=O)c2cnc3c(c2)CN(CCC(C)C)C(=O)N3)c1,70*
C[C@@H]1CN([C@H](C)CO)C(=O)c2cc(C3=CCCCC3)cnc2O[C@@H]1CN(C)Cc1ccccc1,-44
CCOC(=O)C1CN(S(=O)(=O)c2ccccc2)c2cc(S(=O)(=O)CC)ccc2O1 (stereo unspecified),-50
COc1ccc(S(=O)(=O)N2CC[C@@H]3[C@H](CO)Nc4ccc(-c5ccccc5F)cc4[C@@H]32)cc1,51*
O=c1[nH]c(=O)c2[nH]c(=S)[nH]c2[nH]1,-60
O=C(Nc1ccc(F)cc1F)N1CCCN(c2ccc([N+](=O)[O-])cn2)CC1,94*
Cc1cc(=O)[nH]c(NN=Cc2cc(Br)ccc2O)n1,-50
O=C(CC1CC1)N[C@H]1CC[C@H](CCNS(=O)(=O)c2ccc(Cl)cc2)O[C@H]1CO,-53
COCCCn1[nH]c2c3c(ccc2c1=O)C(=O)c1ccccc1C3=O,-46
Cc1ccc(NC(=O)CC2=NC(=O)C(CC(=O)Nc3ccccc3F)S2)cc1 (stereo unspecified),-50
C[C@H]1CCCCO[C@H](CN(C)Cc2ccncc2)[C@@H](C)CN([C@@H](C)CO)C(=O)c2cc(NS(=O)(=O)c3ccccc3)ccc2O1,-73
C[C@H](CO)N1C[C@H](C)[C@H](CN(C)S(=O)(=O)c2ccccc2C#N)OCc2cnnn2CCCC1=O,-41
O=C(O)c1ccc(N/N=C/C(Br)=C/c2ccccc2)cc1,54*
Cc1cc(O)c(N=Nc2ccc(C(=O)O)cc2)cc1C,-50
CCOC(=O)NC(=S)Nc1cccc(NC(=S)NC(=O)OCC)c1,-40
OCc1ccc2c(c1)c(-c1ccc3c(c1)OCCO3)c(-c1ccccc1)n2-c1ccccc1,178*
SMILES,PGC1a acetyl up
Nc1cc2nsnc2cc1Br,-60
CCOC(=O)C(=CNc1ccc(C)cc1C)C(=O)OCC,-41
Cc1ccc(C(=O)Nc2nc(=O)n(C(=O)CC(C)C)s2)cc1,-48
O=C1c2ccccc2C(=O)N1c1ccc(Cc2ccncc2)cc1,-56
O=C1/C(=C/c2ccc(N3CCOCC3)o2)SC(=Nc2ccccc2)N1CCc1c[nH]c2ccccc12,-62
Cc1nnc(NC(=O)CSc2ncc(-c3ccccc3)[nH]2)s1,-88
CCN1CC=C2C(C#N)=C(N)C(C#N)(C#N)[C@H](c3cccc(OC)c3OC)[C@H]2C1,-41
O=C(Nc1ccc(CN2CCOCC2)cc1)c1ccc(F)cc1,-54
COc1ccc(S(=O)(=O)N2c3ccc(F)cc3CCC2C)cc1 (stereo unspecified),120*
O=C(NCc1ccco1)c1ccc(Cn2c(=O)c3ccccc3n(Cc3ccc(Cl)cc3)c2=O)cc1,88*
Cc1ccc(S(=O)(=O)C(C#N)c2nc3ccccc3nc2N2CCCC2)cc1 (stereo unspecified),-50
COc1ccc(CN(C)C[C@H]2Oc3ccc(NC(=O)Cc4cn(C)c5ccccc45)cc3CC(=O)N([C@@H](C)CO)C[C@@H]2C)cc1,-41
CCOc1ccc(-c2[nH]ncc2-c2ccc(OC)c(OC)c2)c(O)c1,68*
COC(=O)c1cc(Cl)c(NS(=O)(=O)c2ccccc2)cc1OC,-48
O=C1C=CC(=O)c2c(O)c(N3CCN(CCO)CC3)c(Cl)c(O)c21,-51
O=C(COc1ccc([N+](=O)[O-])cc1)Nc1ccc(C(=O)NCc2cccnc2)cc1,192*
O=c1c2cn(Cc3ccc(F)cc3)c3ccc(F)cc3c-2nn1Cc1ccc(F)cc1,-45
O=C(CN(Cc1ccc2c(c1)OCO2)C(=O)CNS(=O)(=O)c1ccccc1)NCc1ccco1,-46
CCN(CC)CCOc1ccc(/C(=C(/Cl)c2ccccc2)c2ccccc2)cc1,99*
O=C(COC(=O)Cc1ccc(S(=O)(=O)N2CCOCC2)s1)NCCc1ccccc1,-41
COCc1ccc(CN2CCC(n3nccc3NC(=O)c3ccc4c(c3)OCO4)CC2)o1,54*
O=C1C=CCCN1C(=O)/C=C/c1cccc(C(F)(F)F)c1,-78
CCOC(=O)C1CCN(Cc2ccc(O)c3ncccc23)CC1,61*
COc1ccc(-c2nc3ccccc3c(=O)o2)cc1OC,-49
Oc1ccc(C=Nc2ccc(N3CCOCC3)cc2)c(O)c1,-64
SMILES,PGC1a acetyl up
CCOC(=O)C1CCCN(C(=O)CSc2ccc(Br)cc2)C1 (stereo unspecified),-78
CC(=O)c1c(-c2ccccc2)[nH]c2ccccc12,61*
NS(=O)(=O)c1ccc(-c2ccc(/C=C3\C(=O)Nc4cc(Cl)ccc43)o2)cc1,-49
O=C(O)c1ccc2c(c1)OCCCO2,-44
O=C(/C=C/c1ccccc1)CC(O)(c1ccccc1)C(F)(F)C(F)F (stereo unspecified),-42
CCc1nccn1S(=O)(=O)c1cc(C)c(OC)cc1C,-50
NS(=O)(=O)c1ccc(CCNC(=O)c2ccc3nc4ccc(Cl)cc4c(=O)n3c2)cc1,85*
CC(c1ccccc1)N1C(=O)NC(NC(=O)c2cccnc2)(C(F)(F)F)C1=O (stereo unspecified),74*
c1cncc(CNc2ncnc3ccc(-c4ccoc4)cc23)c1,-55
C[n+]1cccc(CNC(=O)/C=N/O)c1,-51
Cc1ccc(OCC(=O)N/N=C/c2ccc([N+](=O)[O-])o2)cc1,84*
CCOC(=O)CCc1c(C)c2ccc(O)cc2oc1=O,74*
Cn1c(O)c(C(C#N)=C2N=c3ccccc3=N2)c2ccccc21,72*
CCc1nc2c(OCc3ccc(S(C)(=O)=O)cc3)cccn2c1N(C)C(=O)c1ccccc1F,-45
CC1CCCN(Cc2c(O)ccc3c(=O)c(-c4nc5ccccc5s4)c(N)oc23)C1 (stereo unspecified),62*
CCCCN(C)Cc1c(C)[nH]c2ccccc2c1=O,-49
COc1cccc(NC(=O)CN(C)C(=O)CNC(=O)c2ccccc2F)c1,-45
C[C@H]1CN([C@@H](C)CO)S(=O)(=O)c2ccc(Br)cc2O[C@@H]1CN(C)S(=O)(=O)c1ccccc1F,64*
COc1ccc(N=C2SC(C(N)=O)CC(=O)N2Cc2ccc3c(c2)OCO3)cc1 (stereo unspecified),-54
COC(=O)c1ccc(CSc2nc3c(cnn3-c3ccc(Cl)cc3)c(=O)[nH]2)o1,-53

# Assay outcomes: PubChem BioAssay, Broad Institute
